System: Fibroblast
Experiment: Multiplex assay against human fibroblast
Type: toxicity, cell-based
Summary of the method: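 At seeding, live cells were stained with Hoechst33342, BioTracker Green Microtubule Cytoskeleton Dye, MitoTracker Red and Annexin V Alexa Fluor 680. After compound addition they were imaged on a CQ1 microscope at 37°C and 5% CO2, and CellPathfinder machine-learning gating sorted them into Hoechst high-intensity objects or normal cells, with normal cells further split into healthy, pyknosed or fragmented nuclei and pyknosed cells into mitotic or apoptotic. Tubulin, mitochondrial-mass and membrane-permeability phenotypes are given as per cents of cells with healthy nuclei.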

[1] = 12 h, 1 µM, compound concentration 1 uM, replicate 1
[2] = 12 h, 1 µM, compound concentration 1 uM, replicate 2
[3] = 12 h, 10 µM, compound concentration 10 uM, replicate 1
[4] = 12 h, 10 µM, compound concentration 10 uM, replicate 2
[5] = 24 h, 1 µM, compound concentration 1 uM, replicate 1
[6] = 24 h, 1 µM, compound concentration 1 uM, replicate 2
[7] = 24 h, 10 µM, compound concentration 10 uM, replicate 1
[8] = 24 h, 10 µM, compound concentration 10 uM, replicate 2
[9] = 48 h, 1 µM, compound concentration 1 uM, replicate 1
[10] = 48 h, 1 µM, compound concentration 1 uM, replicate 2
[11] = 48 h, 10 µM, compound concentration 10 uM, replicate 1
[12] = 48 h, 10 µM, compound concentration 10 uM, replicate 2

For CSc1nc(NC2CCCC2)c([N+](=O)[O-])c(NC2CCCC2)n1 [GS-39783], the “Population Apoptotic (%)” value [1] was 50%, the “Population Fragmented Nuclei (%)” value [1] was 16% and the “Population Healthy Nuclei (%)” value [1] was 66%. The “Population Hoechst High Intensity Objects (%)” value [1] was 3%, the “Population Membrane Permeable-Phenotype (%)” value [1] was 2% and the “Population Mitochondria Different-Phenotype (%)” value [1] was 6%. For the same compound, the “Population Mitotic Cells (%)” value [1] was 50%, the “Population Normal (%)” value [1] was 96% and the “Population Pyknosed Nuclei (%)” value [1] was 16%. For the same compound, the “Population Tubulin-Different-Phenotype (%)” value [1] was 29%, the “Total Cell Count” value [1] was 137 and the “Population Apoptotic (%)” value [2] was 39%. For the same compound, the “Population Fragmented Nuclei (%)” value [2] was 28%, the “Population Healthy Nuclei (%)” value [2] was 46% and the “Population Hoechst High Intensity Objects (%)” value [2] was 5%. The “Population Membrane Permeable-Phenotype (%)” value [2] was 10%, the “Population Mitochondria Different-Phenotype (%)” value [2] was 10% and the “Population Mitotic Cells (%)” value [2] was 60%. The “Population Normal (%)” value [2] was 94%, the “Population Pyknosed Nuclei (%)” value [2] was 25% and the “Population Tubulin-Different-Phenotype (%)” value [2] was 57%. For the same compound, the “Total Cell Count” value [2] was 135, the “Population Apoptotic (%)” value [3] was 54% and the “Population Fragmented Nuclei (%)” value [3] was 16%. The “Population Healthy Nuclei (%)” value [3] was 62%, the “Population Hoechst High Intensity Objects (%)” value [3] was 5% and the “Population Membrane Permeable-Phenotype (%)” value [3] was 0%. For the same compound, the “Population Mitochondria Different-Phenotype (%)” value [3] was 5%, the “Population Mitotic Cells (%)” value [3] was 45% and the “Population Normal (%)” value [3] was 94%. The “Population Pyknosed Nuclei (%)” value [3] was 21%, the “Population Tubulin-Different-Phenotype (%)” value [3] was 39% and the “Total Cell Count” value [3] was 184. For the same compound, the “Population Apoptotic (%)” value [4] was 36%, the “Population Fragmented Nuclei (%)” value [4] was 25% and the “Population Healthy Nuclei (%)” value [4] was 52%. The “Population Hoechst High Intensity Objects (%)” value [4] was 6%, the “Population Membrane Permeable-Phenotype (%)” value [4] was 4% and the “Population Mitochondria Different-Phenotype (%)” value [4] was 16%. The “Population Mitotic Cells (%)” value [4] was 63%, the “Population Normal (%)” value [4] was 93% and the “Population Tubulin-Different-Phenotype (%)” value [4] was 70%. The “Total Cell Count” value [4] was 165, the “Population Apoptotic (%)” value [5] was 30% and the “Population Fragmented Nuclei (%)” value [5] was 12%. The “Population Healthy Nuclei (%)” value [5] was 69%, the “Population Hoechst High Intensity Objects (%)” value [5] was 2% and the “Population Membrane Permeable-Phenotype (%)” value [5] was 3%. The “Population Mitochondria Different-Phenotype (%)” value [5] was 4%, the “Population Mitotic Cells (%)” value [5] was 69% and the “Population Normal (%)” value [5] was 97%. The “Population Pyknosed Nuclei (%)” value [5] was 17%, the “Population Tubulin-Different-Phenotype (%)” value [5] was 27% and the “Total Cell Count” value [5] was 132. For the same compound, the “Population Apoptotic (%)” value [6] was 32%, the “Population Fragmented Nuclei (%)” value [6] was 31% and the “Population Healthy Nuclei (%)” value [6] was 44%. For the same compound, the “Population Membrane Permeable-Phenotype (%)” value [6] was 10%, the “Population Mitochondria Different-Phenotype (%)” value [6] was 12% and the “Population Mitotic Cells (%)” value [6] was 67%. For the same compound, the “Population Pyknosed Nuclei (%)” value [6] was 23%, the “Population Tubulin-Different-Phenotype (%)” value [6] was 60% and the “Total Cell Count” value [6] was 133. The “Population Apoptotic (%)” value [7] was 58%, the “Population Fragmented Nuclei (%)” value [7] was 17% and the “Population Healthy Nuclei (%)” value [7] was 65%. The “Population Hoechst High Intensity Objects (%)” value [7] was 2%, the “Population Membrane Permeable-Phenotype (%)” value [7] was 0% and the “Population Mitochondria Different-Phenotype (%)” value [7] was 4%. The “Population Mitotic Cells (%)” value [7] was 41%, the “Population Normal (%)” value [7] was 97% and the “Population Pyknosed Nuclei (%)” value [7] was 17%. The “Population Tubulin-Different-Phenotype (%)” value [7] was 33%, the “Total Cell Count” value [7] was 172 and the “Population Apoptotic (%)” value [8] was 36%. The “Population Fragmented Nuclei (%)” value [8] was 25%, the “Population Healthy Nuclei (%)” value [8] was 52% and the “Population Hoechst High Intensity Objects (%)” value [8] was 7%. For the same compound, the “Population Membrane Permeable-Phenotype (%)” value [8] was 6%, the “Population Mitochondria Different-Phenotype (%)” value [8] was 10% and the “Population Mitotic Cells (%)” value [8] was 63%. For the same compound, the “Population Normal (%)” value [8] was 92%, the “Population Pyknosed Nuclei (%)” value [8] was 21% and the “Population Tubulin-Different-Phenotype (%)” value [8] was 57%. For the same compound, the “Total Cell Count” value [8] was 164, the “Population Apoptotic (%)” value [9] was 70% and the “Population Fragmented Nuclei (%)” value [9] was 22%. For the same compound, the “Population Healthy Nuclei (%)” value [9] was 69%, the “Population Hoechst High Intensity Objects (%)” value [9] was 4% and the “Population Membrane Permeable-Phenotype (%)” value [9] was 1%. The “Population Mitochondria Different-Phenotype (%)” value [9] was 5%, the “Population Mitotic Cells (%)” value [9] was 30% and the “Population Normal (%)” value [9] was 95%. The “Population Pyknosed Nuclei (%)” value [9] was 7%, the “Population Tubulin-Different-Phenotype (%)” value [9] was 29% and the “Total Cell Count” value [9] was 134. For the same compound, the “Population Apoptotic (%)” value [10] was 33%, the “Population Fragmented Nuclei (%)” value [10] was 41% and the “Population Healthy Nuclei (%)” value [10] was 44%. The “Population Hoechst High Intensity Objects (%)” value [10] was 3%, the “Population Membrane Permeable-Phenotype (%)” value [10] was 23% and the “Population Mitochondria Different-Phenotype (%)” value [10] was 14%. For the same compound, the “Population Mitotic Cells (%)” value [10] was 66%, the “Population Normal (%)” value [10] was 96% and the “Population Pyknosed Nuclei (%)” value [10] was 14%. For the same compound, the “Population Tubulin-Different-Phenotype (%)” value [10] was 60%, the “Total Cell Count” value [10] was 129 and the “Population Apoptotic (%)” value [11] was 66%. For the same compound, the “Population Fragmented Nuclei (%)” value [11] was 19%, the “Population Healthy Nuclei (%)” value [11] was 65% and the “Population Hoechst High Intensity Objects (%)” value [11] was 2%. For the same compound, the “Population Membrane Permeable-Phenotype (%)” value [11] was 1%, the “Population Mitochondria Different-Phenotype (%)” value [11] was 5% and the “Population Mitotic Cells (%)” value [11] was 33%. For the same compound, the “Population Normal (%)” value [11] was 97%, the “Population Pyknosed Nuclei (%)” value [11] was 14% and the “Population Tubulin-Different-Phenotype (%)” value [11] was 41%. For the same compound, the “Total Cell Count” value [11] was 168, the “Population Apoptotic (%)” value [12] was 60% and the “Population Fragmented Nuclei (%)” value [12] was 40%. The “Population Healthy Nuclei (%)” value [12] was 46%, the “Population Hoechst High Intensity Objects (%)” value [12] was 6% and the “Population Membrane Permeable-Phenotype (%)” value [12] was 6%. The “Population Mitochondria Different-Phenotype (%)” value [12] was 7%, the “Population Mitotic Cells (%)” value [12] was 40% and the “Population Normal (%)” value [12] was 93%. For the same compound, the “Population Pyknosed Nuclei (%)” value [12] was 13%, the “Population Tubulin-Different-Phenotype (%)” value [12] was 60% and the “Total Cell Count” value [12] was 193.

— ChEMBL document CHEMBL5058577, “EUbOPEN Chemogenomics Library 2 (Multiplex)” (2022)
